High-throughput results deposited in PubChem BioAssay by several laboratories.
HSF1 inh – HSF1 inhibition | AID 2098 | hit rate 0.77% among 300,000 | activity change, negative = inhibition, % at 7.5 µM (by protocol) | NIH3T3-HGL HSE-luciferase, MG132-induced, luminescence 8 h; active compounds read low;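 active means more than half of replicate wells show activity change below -50%, luminescence cut by over half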;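 further: luciferase reports HSF-1 transcriptional activity via heat shock element; 0% = median of DMSO wells and -100% = zero luminescence signal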
HSP90 inh – inhibitors of HSP90 luciferase refolding in rabbit reticulocyte lysate; inhibition, % at 5.6 µM; luciferase refolding luminescence, 3 h; AID 1789; hit rate 0.91% among 290,000;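 active means inhibition above the screen-wide mean plus 3 SD, computed separately per campaign, cut at about 16% in these data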;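 further: 0% = DMSO wells and 100% = 60 µM geldanamycin wells; inhibitors lower the luminescence because luciferase stays unfolded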
core dimer inh – blocks dimerization of HCV core protein; TR-FRET GST/Flag-core106 dimerization, 1536-well; inhibition, % at 5 µM; hit rate 0.33% among 300,000; AID 1899;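 active means inhibition above the mean of all tested compounds plus 3 SD, set per screening campaign, cut at about 45% in these data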
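Assay system: tagged HCV core106 pair (GST and Flag); medium: KF-containing HEPES buffer, pH 7.45, DTT, CHAPS, BSA; also added: Eu donor and XL665 acceptor anti-tag antibodies; dosing: 5 µM single dose; timing: compound-protein-antibody incubation 4 h at 22.5 °C; signal: TR-FRET 671 and 617 nm emission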
FID counter – counter-screen for HCV NS3 helicase inhibitors: DNA intercalator displacement; DNA fluorescent intercalator displacement, fluorescence; AID 1845; hit rate 0.17% among 290,000; inhibition, % at 7.9 µM; in the data active means inhibition above about 37%;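 further: 0% = vehicle and 100% = reference compound; higher means more ethidium bromide displaced from hairpin DNA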
HCV NS3 hel inh – blocks Hepatitis C virus NS3 helicase unwinding | NS3 helicase DNA unwinding, Cy5 molecular beacon fluorescence | inhibition, % at 10.9 µM | hit rate 0.56% among 290,000 | AID 1800;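 active means inhibition above the mean of all tested compounds plus 3 SD, set per campaign, cut at about 35% in these data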;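 further: 0% = DMSO wells and 100% = thioflavine S control wells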
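assay system = NS3 helicase fragment of HCV | buffer or medium = MOPS pH 6.5, MgCl2, DTT, Tween20, BSA | timing = 60 min unwinding reaction at 25 °C after ATP addition | signal = Cy5 beacon fluorescence read at start and 1 h | read-out basis = % inhibition of unwinding | control set = low DMSO, high thioflavine S at 110 µM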
HSF-1 act – increases HSF-1 driven luciferase reporter signal | hit rate 1.7% among 300,000 | activation, % at 9 µM | NIH3T3-HGL HSF-1 luciferase reporter, MG132, 8 h; 100% = twice DMSO control signal;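 active means mean replicate activation of at least 50% with a set share of replicates each reaching 50%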;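 further: 0% = median of the neutral control wells and 100% = twice that signal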
* hit, by the source's call; ? = inconclusive; / = not tested or not shown. Most compounds without a hit are left out; they make up all but 3.9% or so of the library.

SMILES	HSF1 inh	HSP90 inh	core dimer inh	FID counter	HCV NS3 hel inh	HSF-1 act
Cc1cccc(NC(=O)CSc2cc(C)c(C#N)c3nc4ccccc4n23)c1	268	3	0	-1	2	417*
CN(C)CCCNc1cc(C(C)(C)C)nc2c(-c3ccccc3)cnn12	-7	8	-11	48*	-39	-9
CCCCC(CCC(=O)O)(C(=O)OCC)c1csc(Nc2ccc(C)cc2)n1 (centres undefined)	-9	-8	13	-31	28	-28
COC(=O)c1sc(NC(=O)c2ccc(C)o2)nc1C	20	10	1	-2	-4	-3
Cc1c(C(=O)NCC2CCCO2)oc2c(Cl)cccc12 (centres undefined)	14	/	7	/	/	32
O=c1[nH]c(CSc2ncc(C(F)(F)F)cc2Cl)nc2ccccc12	38	4	7	-8	0	63*
O=C(CSc1n[nH]c(=O)n1-c1cccnc1)Nc1ccccc1Cl	5	0	-2	-7	-2	2
CCc1nnc(NS(=O)(=O)c2ccc(Nc3ccc4nonc4c3[N+](=O)[O-])cc2)s1	-3	-4	3	-16	21	-2
CCN(/N=C/C=C/c1ccccc1)c1cc(=O)n(C)c(=O)[nH]1	27	4	0	-12	6	69*
Cc1ccn(CC(=O)N2CCCC(N3CCN(c4cccc(Cl)c4)CC3)C2)n1 (centres undefined)	5	-4	-3	-28	11	4
COc1ccccc1NC(=O)c1nc(S(=O)(=O)Cc2ccccc2)ncc1Cl	-87*	-3	8	-9	-5	-88
CC(C)(Oc1ccc(Cl)cc1)C(=O)Nc1ccc2oc(=O)ccc2c1	7	3	-3	-39	3	-7
O=C(NCc1ccccc1)c1ccc(CS(=O)Cc2ccc(Cl)cc2)o1 (centres undefined)	1	0	0	-33	0	9
CCC1CCCCN1c1ccc([N+](=O)[O-])cc1/C=N/NC(=O)Cn1c2ccccc2c(=O)c2ccccc21 (centres undefined)	-2	3	47*	5	0	4
COc1ccccc1CCC(=O)OCC(=O)c1c(N)n(CC(C)C)c(=O)n(C)c1=O	-9	/	-4	/	/	-10
O=C(NCCC1=CCCCC1)c1ccc(F)cc1	6	38*	-5	-7	-4	43
O=C(NCc1ccccn1)Nc1cccc([N+](=O)[O-])c1	11	-4	-3	0	2	7
Cc1ccc2nc3c(cc(C(=O)NCc4ccco4)c(=N)n3Cc3ccco3)c(=O)n2c1	33	-5	70*	1	12	33
CCOC(=O)c1c(C)[nH]c(C(=O)Cn2nnc(-c3ccccc3Cl)n2)c1C	26	0	11	4	2	61*
N=c1c(C(=O)NCc2ccc(F)cc2)cc2c(=O)n3ccccc3nc2n1Cc1ccco1	1	2	29	0	12	14
CCNc1ccc(S(N)(=O)=O)cc1[N+](=O)[O-]	-5	5	-10	-2	14	9
Nn1c(SCc2ccc(F)cc2)nnc1-c1cccnc1	32	3	-2	-3	-7	62*
Cc1nc2scc(-c3ccc(Cl)cc3)c2c(=O)n1N	68	1	4	-12	-3	94*
CC(=O)Nc1ccc(-c2nnn(CC(=O)Nc3ccc4c(c3)OCO4)n2)cc1Cl	-59*	-1	1	-4	-24	-67
Cc1ccc(C2=NNC(C(O)C(O)C(O)C(C)O)S2)cc1 (centres undefined)	38	0	1	-1	-3	75*
SMILES	HSF1 inh	HSP90 inh	core dimer inh	FID counter	HCV NS3 hel inh	HSF-1 act
CC(C)CC(C(=O)OCC(=O)c1c(N)n(C)c(=O)n(C)c1=O)N1C(=O)C2CC=CCC2C1=O (centres undefined)	4	2	-6	-20	-3	-7
COc1ccccc1OCCOCCOc1ccc(C)cc1Br	3	-5	-1	-29	-4	-4
Cc1ccc(C(=O)NC(=C(Cl)Cl)S(=O)(=O)c2ccccc2)cc1	52	1	13	-4	2	113*
NC(=O)C1(N2CCCCC2)CCN(C(=O)CCCn2c(=O)[nH]c3ccsc3c2=O)CC1	/	/	-7	/	/	/
CCOc1cccc2sc(NC(=O)c3ccc(Br)s3)nc12	12	-1	0	5	-6	38
COc1ccc(-c2nnc(SCC(=O)/C(C#N)=C(\C)N)o2)cc1	63	4	2	-3	5	81*
O=C(COC(=O)CCN1C(=O)/C(=C\C=C\c2ccccc2)SC1=S)Nc1cc(F)ccc1F	0	-1	60*	-12	21	-7
O=C(N/N=C/C(Br)=C\c1ccccc1)c1ccc2nc[nH]c2c1	95	1	-8	-3	-8	125*
O=C(/C=C/c1ccc2c(c1)OCO2)Nc1nncs1	22	2	6	2	11	53*
O=C(Nc1nc2ccc(Cl)cc2s1)c1ccco1	10	15	-1	0	0	27
CCOC(=O)c1sc2ncnc(NCC(c3cccs3)N(C)C)c2c1C (centres undefined)	-1	-2	10	-2	-2	-2
O=[N+]([O-])c1nn(-c2ccc3c(c2)OCCO3)n(O)c1=NCc1ccc(F)cc1Cl	17	1	0	1	8	12
O=C(N/N=C/c1ccc(C(=O)O)cc1)C1=NNC(c2ccccc2)(c2ccccc2)C1	-3	-2	8	-10	14	-2
CN1CCN(CCNC(=O)Cn2c(=O)c3cccn3c3ccc(F)cc32)CC1	8	-6	-16	9	16	9
COc1cc(/C=N/NC(=O)CN2CCCCC2)ccc1OCc1ccc(Br)cc1	46	-7	6	10	-59	79*
COc1ccc(C)c2sc(N(CCCN(C)C)C(=O)c3ccc(S(=O)(=O)N4CCc5ccccc5C4)cc3)nc12	?	/	-2	/	/	-44
BrC(=C\c1ccccc1)/C=N/Nc1nc(N2CCOCC2)nc(N2CCOCC2)n1	8	3	-3	-29	2	8
COc1cccc(CC2(CO)CCN(S(=O)(=O)c3ccc(OC)cc3OC)CC2)c1	-56*	-4	6	-34	-7	-67
COc1cc2cc(Br)cc(Br)c2nc1C	2	4	63*	-4	-2	12
Cc1ccnn1CCC(=O)N1CCCC(N2CCN(c3cccc(Cl)c3)CC2)C1 (centres undefined)	2	0	-5	-30	-6	-3
O=C(Cc1cccs1)NCc1cccc(CNC(=O)Cc2cccs2)c1	11	0	-6	-15	-13	19
